Data on 15 compounds can be found in ChEMBL document CHEMBL1157945, “Bioactive secolignans from Peperomia dindygulensis” (J Nat Prod, 2006).

Assay [1] relates to HepG2. In words: Cytotoxicity against human HepG2 cells. Format: functional, cell-based. The gist of the method:
(§1)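 Growth inhibition in WI-38 fibroblasts (Eagle's MEM), VA-13 (RITC 80-7) and HepG2 (D-MEM) lines, each medium with 10% FBS and 80 µg/mL kanamycin.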

Assay [2] can be described thus: Reversal of multidrug resistance in human AD10 cells assessed as increase in calcein accumulation at 0.25 ug/ml relative to control. Format: functional. The gist of the method: (§2)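 Multidrug-resistant ovarian A2780 subline AD10, kept in RPMI-1640 with 10% FBS and 80 µg/mL kanamycin. Intracellular accumulation of the fluorescent efflux probe calcein AM measured with test compounds at 0.25, 2.5 and 25 µg/mL; verapamil as reference. Values given relative to untreated control or to verapamil; means of triplicates.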

Assay [3] can be described thus: Reversal of multidrug resistance in human AD10 cells assessed as increase in calcein accumulation at 2.5 ug/ml relative to control. Format: functional. A digest of the protocol:
as §2

The nature of assay [4]: Reversal of multidrug resistance in human AD10 cells assessed as increase in calcein accumulation at 25 ug/ml relative to control. Format: functional. A digest of the protocol:
as §2

Assay [5] in a line: Reversal of multidrug resistance in human AD10 cells assessed as increase in calcein accumulation at 0.25 ug/ml relative to verapamil. Format: functional. A digest of the protocol: as §2
Assay [6] can be described thus: Reversal of multidrug resistance in human AD10 cells assessed as increase in calcein accumulation at 2.5 ug/ml relative to verapamil. Format: functional. A digest of the protocol: as §2
The nature of assay [7]: Reversal of multidrug resistance in human AD10 cells assessed as increase in calcein accumulation at 25 ug/ml relative to verapamil. Format: functional. The gist of the method:
as §2

In assay [8] the test system is A549. Briefly: Antiinflammatory activity in human A549 cells assessed as inhibition of TNF-alpha-induced ICAM1 induction incubated for 1 hr prior to TNFalpha challenge measured after 6 hrs. Format: functional, cell-based. The gist of the method:
(§3)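 A549 cells grown in RPMI 1640 with 10% FBS and penicillin-streptomycin. Pretreated with serially varied compound concentrations for 1 h, then stimulated with IL-1α or TNF-α for 6 h. Cell-surface ICAM-1 detected with mouse anti-human ICAM-1 antibody plus peroxidase-conjugated goat anti-mouse IgG, read as absorbance. Expression as % of control = (sample+cytokine − no cytokine)/(cytokine − no cytokine) ×100; IC50 derived from this.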

For assay [9], the system named is A549. Briefly: Antiinflammatory activity in human A549 cells assessed as inhibition of IL1alpha -induced ICAM1 induction incubated for 1 hr prior to IL1alpha challenge measured after 6 hrs. Format: functional, cell-based. A digest of the protocol:
as §3

In assay [10] the test system is A549. Briefly: Cytotoxicity against human A549 cells after 24 hrs by MTT assay. Format: functional, cell-based. To be noted: A549, 24 h. A digest of the protocol:
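A549 cells in RPMI 1640 with 10% FBS were exposed to serial dilutions of compound for 24 h. Viability read by MTT absorbance: % = (experimental − background)/(control − background) ×100. IC50 taken from viability data.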
Background: Formazan colour is commonly taken as a measure of viable cells.

A short description of assay [11]: Cytotoxicity against human WI38 cells. Format: cell-based. To be noted: WI-38. A digest of the protocol: as §1
Assay [12] deals with WI-38 VA13. In words: Cytotoxicity against human VA13 cells. Format: functional, cell-based. A digest of the protocol:
as §1

The term IC50 denotes the point on the concentration scale where inhibition reaches its midpoint.

Bounds are passed on as bounds.

In the case of `COc1cc(C(c2cc(OC)c(OC)c(OC)c2)[C@@H]2COC(=O)[C@H]2C)cc(OC)c1OC` [PEPEROMIN C], the concentration for half-maximal inhibition (IC50) in assay [1] is 189 µM; in assay [8], 125 µM; in assay [9], 246 µM; in [10], over 316 µM; in [11] it was 175 µM; in assay [12] it was 120 µM. Moreover, the Activity is reported as 109% in assay [2]; 115% in assay [3]; 138% in assay [4]; 130% in assay [5]; 118% in assay [6]; 92% in [7].

As for `COc1cc(C(c2cc(OC)c3c(c2)OCO3)[C@@H]2COC(=O)[C@H]2C)cc(OC)c1O` (some centres not stated), the half-inhibitory concentration (IC50) was 159 µM in assay [1], 174 µM in assay [11] and 112 µM in assay [12]. Moreover, the Activity is given as 99% in [2]; 104% in [3]; 107% in [4]; 93% in assay [5]; 90% in assay [6]; 71% in assay [7].

For `COc1cc(C(c2cc(OC)c3c(c2)OCO3)[C@@H]2CO[C@@H](O)[C@@H]2C)cc2c1OCO2`, the half-maximal inhibitory concentration (IC50) in assay [1] worked out at 140 µM; in assay [11] it was 142 µM; in assay [12] it was 138 µM. Further, the Activity is recorded as 99% in assay [2]; 104% in assay [3]; 107% in assay [4]; 93% in [5]; 90% in [6]; 71% in assay [7].

Consider `COc1cc([C@@H](c2cc(OC)c3c(c2)OCO3)[C@@H]2COC(=O)[C@H]2C)cc(OC)c1OC` [PEPEROMIN B], for which the IC50 was 119 µM in assay [1], over 316 µM in assay [10], 9.06 µM in [11] and 13.9 µM in assay [12]. The Activity is 111% in [2]; 104% in assay [3]; 121% in [4]; 132% in [5]; 107% in assay [6]; 81% in assay [7].

`COc1cc(C(c2cc(OC)c(OC)c(OC)c2)[C@@H]2COC(=O)[C@H]2C)cc(OC)c1O` (some centres not stated): the IC50 in [1] is 163 µM; in [8], 29 µM; in assay [9] it was 44.3 µM; in [10], over 316 µM; in assay [11] it was 184 µM; in assay [12], 151 µM. For the same compound, the Activity in assay [2] is 96%; in assay [3] it was 95%; in assay [4], 103%; in assay [5], 90%; in assay [6] it was 82%; in assay [7], 68%.

Consider `COc1cc(C(c2cc(OC)c3c(c2)OCO3)[C@@H]2COC(=O)[C@@H]2CO)cc(OC)c1OC` (some centres not stated), for which the IC50 in [1], in [11] and in assay [12] was over 224 µM throughout. Also, the Activity is reported as 105% in assay [2]; 109% in assay [3]; 125% in assay [4]; 98% in [5]; 94% in assay [6]; 83% in [7].

As for `CC(=O)O[C@H]1C(=O)[C@@]2(C)[C@H]([C@H](OC(=O)c3ccccc3)[C@]3(O)C[C@H](OC(=O)[C@H](O)[C@@H](NC(=O)c4ccccc4)c4ccccc4)C(C)=C1C3(C)C)[C@]1(OC(C)=O)CO[C@@H]1C[C@@H]2O` [PACLITAXEL], the results for the half-maximal inhibitory concentration (IC50) in assay [11] and in assay [12] were 0.0468 µM and 0.0059 µM, respectively.

For `COc1cc(C(c2cc(OC)c3c(c2)OCO3)[C@@H]2COC(=O)[C@H]2C)cc2c1OCO2` [PEPEROMIN A], the IC50 in assay [1] is over 239 µM; in [10], over 316 µM; in assay [11] it was over 239 µM; in assay [12], over 239 µM. For the same compound, the Activity is recorded as 85% in [2]; 91% in assay [3]; 120% in assay [4]; 90% in assay [5]; 82% in assay [6]; 83% in assay [7].

Consider `COc1ccc(CCN(C)CCCC(C#N)(c2ccc(OC)c(OC)c2)C(C)C)cc1OC` (configuration not stated), for which the Activity in assay [2] is listed as 106%; in [3] it was 116%; in assay [4], 150%.

For `COc1cc(C(c2cc(OC)c3c(c2)OCO3)[C@@H]2COC(=O)[C@@H]2CO)cc2c1OCO2`, the IC50 in [1] was 97.8 µM; in assay [10] it was over 316 µM; in [11], 12.8 µM; in [12], 113 µM. The Activity was 98% in assay [2]; 95% in [3]; 105% in assay [4]; 92% in assay [5]; 82% in assay [6]; 70% in [7].

For the compound `COc1cc(C(c2cc(OC)c3c(c2)OCO3)[C@@H]2COC(=O)[C@@H]2COC(C)=O)cc(OC)c1O` (single isomer, unassigned; (-)), the figures for the IC50 in assay [1], in assay [11] and in assay [12] were 75.9 µM, 14.8 µM and 15.2 µM, respectively. The Activity in assay [2] is given as 108%; in assay [3] it was 104%; in [4] it was 104%; in assay [5], 101%; in assay [6], 89%; in assay [7], 69%.

`COc1cc(C(c2cc(OC)c(OC)c(OC)c2)[C@@H]2COC(=O)[C@H]2C)cc(O)c1OC` (some centres not stated): the IC50 in assay [1] was over 231 µM; in assay [8] it was 59.9 µM; in assay [9], 119 µM; in assay [10], over 316 µM; in assay [11] it was over 231 µM; in [12], over 231 µM. Besides, the Activity in assay [2] is on record as 101%; in assay [3] it was 104%; in assay [4], 105%; in [5], 95%; in assay [6], 90%; in assay [7], 70%.

For the compound `C=C1C(=O)OC[C@H]1C(c1cc(OC)c(O)c(OC)c1)c1cc(OC)c2c(c1)OCO2` (some centres not stated), the half-inhibitory concentration (IC50) is 22.3 µM in assay [1]; 3.16 µM in assay [8]; 4.23 µM in assay [9]; 84.7 µM in [10]; 20.9 µM in assay [11]; 13.5 µM in assay [12]. Moreover, the Activity is 104% in assay [2]; 98% in assay [3]; 125% in assay [4]; 98% in assay [5]; 85% in assay [6]; 83% in assay [7].

Regarding `COc1cccc2c1C(=O)c1c(O)c3c(c(O)c1C2=O)C[C@@](O)(C(=O)CO)C[C@@H]3O[C@H]1C[C@H](N)[C@H](O)[C@H](C)O1` (stereo in doubt) [DOXORUBICIN], the IC50 was found to be 2.21 µM in [1], 1.21 µM in [11] and 0.699 µM in [12].

`C=C1C(=O)OC[C@H]1C(c1cc(OC)c2c(c1)OCO2)c1cc(OC)c2c(c1)OCO2` [PEPEROMIN E]: the 50% inhibitory concentration (IC50) in assay [1] is 12.1 µM; in [10] it was 78.9 µM; in [11], 1.21 µM; in assay [12], 1.93 µM. For the same compound, the Activity in assay [2] was 102%; in [3], 102%; in [4], 132%; in [5], 96%; in [6], 88%; in [7], 88%.
